As usually defined, the IC50 is the concentration that inhibits the measured activity by half.

Chain of RAC-gamma serine/threonine-protein kinase (Homo sapiens), Q9Y243 [S472D] (Q9Y243 whole entry S472D): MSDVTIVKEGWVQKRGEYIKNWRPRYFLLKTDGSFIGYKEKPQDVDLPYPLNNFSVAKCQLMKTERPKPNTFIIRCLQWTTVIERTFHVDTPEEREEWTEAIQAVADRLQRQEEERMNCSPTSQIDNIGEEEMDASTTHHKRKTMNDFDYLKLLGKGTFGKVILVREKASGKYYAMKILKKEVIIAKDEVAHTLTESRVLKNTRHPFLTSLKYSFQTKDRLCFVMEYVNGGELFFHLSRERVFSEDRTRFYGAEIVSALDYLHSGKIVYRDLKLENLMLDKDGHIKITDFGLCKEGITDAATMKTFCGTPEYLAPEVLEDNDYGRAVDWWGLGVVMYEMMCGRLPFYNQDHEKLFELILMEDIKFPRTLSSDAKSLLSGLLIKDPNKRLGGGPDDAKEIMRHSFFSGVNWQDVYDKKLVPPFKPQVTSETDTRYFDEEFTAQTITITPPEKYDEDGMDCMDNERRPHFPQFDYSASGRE

The test system of one assay is RAC-gamma serine/threonine-protein kinase (Homo sapiens), Q9Y243 [S472D]. The experiment in a line: Inhibition of full length human Akt3 S472D mutant assessed as remaining activity at 1 uM using GRPRTSSFAEGKK as substrate incubated for 40 mins by scintillation counting method relative to control. In a few lines:
(§1)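 Eurofins KinaseProfiler kinase assay on human Akt1, Akt2 and Akt3. Compounds were tested at 1 µM. Residual kinase activity is reported as % of control.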
As to `CC(C)NCC(C(=O)N1CCN(c2ncnc3sc4c(c23)CCC4)CC1)c1ccccc1Cl` (stereo not given), the Activity amounted to 92%.

For the compound `CC(C)NCC(C(=O)N1CCN(c2ncnc3sc4c(c23)CCC4)CC1)c1ccc(F)cc1` (stereo not given), the Activity was determined as 45%.

For `O=C(C(CNC1CCCCC1)c1ccc(Cl)cc1)N1CCN(c2ncnc3sc4c(c23)CCC4)CC1` (stereo not given), the Activity stood at 11%.

For `CC(C)NCC(C(=O)N1CCN(c2ncnc3sc4c(c23)CCC4)CC1)c1ccc(Br)cc1` (stereo not given), the Activity came to 20%.

With `CC(C)NCC(C(=O)N1CCN(c2ncnc3sc4c(c23)CCOC4)CC1)c1ccc(Cl)cc1` (stereo not given), the Activity turned out to be 77%.

Turning to `CC(C)NCC(C(=O)N1CCN(c2ncnc3sc4c(c23)CCN(C(C)C)C4)CC1)c1ccc(Cl)cc1` (stereo not given), the Activity came to 78%.

As for `CCCN1CCc2c(sc3ncnc(N4CCN(C(=O)C(CNC(C)C)c5ccc(Cl)cc5)CC4)c23)C1` (stereo not given), the Activity was 79%.

For the next assay, the system named is SMMC-7721. Description: Cytotoxicity against human SMMC-7721 cells assessed as reduction in cell viability by MTT assay. It is filed as functional, cell-based. In a few lines:
(§2)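 Hepatoma cells were grown in DMEM with 10% FBS and streptomycin, then treated with compounds. Viability was read by MTT.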
On the technique in general: Formazan colour is commonly taken as a measure of viable cells.
Regarding `O=C(C(CNC1CCCCC1)c1ccc(Cl)cc1)N1CCN(c2ncnc3sc4c(c23)CCC4)CC1` (stereo not given), the half-inhibitory concentration (IC50) is 978 nM.

`CC(C)NCC(C(=O)N1CCN(c2ncnc3sc4c(c23)CCC4)CC1)c1ccc(Br)cc1` (stereo not given): the IC50 was found to be 521 nM.

A further assay concerns HepG2. Description: Cytotoxicity against human HepG2 cells assessed as reduction in cell viability by MTT assay. It is filed as functional, cell-based. In short, it runs like this: as §2
As to `O=C(C(CNC1CCCCC1)c1ccc(Cl)cc1)N1CCN(c2ncnc3sc4c(c23)CCC4)CC1` (stereo not given), the IC50 worked out at 386 nM.

In the case of `CC(C)NCC(C(=O)N1CCN(c2ncnc3sc4c(c23)CCC4)CC1)c1ccc(Br)cc1` (stereo not given), the IC50 is 202 nM.

The target in another assay is cAMP-dependent protein kinase catalytic subunit alpha (Homo sapiens) (UniProt P17612). Description: Inhibition of full length human PKAcalpha assessed as remaining activity at 1 uM using LRRASLG as substrate incubated for 40 mins by scintillation counting method relative to control. In short, it runs like this:
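Run as an outsourced KinaseProfiler service, with human PKA and Akt1, Akt2 and Akt3 in the same panel. Each compound was tested at a single 1 µM concentration, and the result is reported as kinase activity remaining, as a percentage of control.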
As to `CC(C)NCC(C(=O)N1CCN(c2ncnc3sc4c(c23)CCC4)CC1)c1ccccc1Cl` (stereo not given), the Activity turned out to be 95%.

Regarding `CC(C)NCC(C(=O)N1CCN(c2ncnc3sc4c(c23)CCC4)CC1)c1ccc(F)cc1` (stereo not given), the Activity came to 77%.

Turning to `O=C(C(CNC1CCCCC1)c1ccc(Cl)cc1)N1CCN(c2ncnc3sc4c(c23)CCC4)CC1` (stereo not given), the Activity amounted to 29%.

Turning to `CC(C)NCC(C(=O)N1CCN(c2ncnc3sc4c(c23)CCC4)CC1)c1ccc(Br)cc1` (stereo not given), the Activity came out at 23%.

In the case of `CC(C)NCC(C(=O)N1CCN(c2ncnc3sc4c(c23)CCOC4)CC1)c1ccc(Cl)cc1` (stereo not given), the Activity was 78%.

Consider `CC(C)NCC(C(=O)N1CCN(c2ncnc3sc4c(c23)CCN(C(C)C)C4)CC1)c1ccc(Cl)cc1` (stereo not given), for which the Activity is 84%.

As to `CCCN1CCc2c(sc3ncnc(N4CCN(C(=O)C(CNC(C)C)c5ccc(Cl)cc5)CC4)c23)C1` (stereo not given), the Activity was 88%.

For the next assay, the species on record is Homo sapiens. Description: Inhibition of full length human Akt1 […] mutant assessed as remaining activity at 1 uM using GRPRTSSFAEGKK as substrate incubated for 40 mins by scintillation counting method relative to control. In short, it runs like this: as §1
Turning to `CC(C)NCC(C(=O)N1CCN(c2ncnc3sc4c(c23)CCC4)CC1)c1ccccc1Cl` (stereo not given), the Activity came out at 88%.

On to `CC(C)NCC(C(=O)N1CCN(c2ncnc3sc4c(c23)CCC4)CC1)c1ccc(F)cc1` (stereo not given), for which the Activity is 26%.

For the compound `O=C(C(CNC1CCCCC1)c1ccc(Cl)cc1)N1CCN(c2ncnc3sc4c(c23)CCC4)CC1` (stereo not given), the Activity was 1%.

In the case of `CC(C)NCC(C(=O)N1CCN(c2ncnc3sc4c(c23)CCC4)CC1)c1ccc(Br)cc1` (stereo not given), the Activity is 1%.

On to `CC(C)NCC(C(=O)N1CCN(c2ncnc3sc4c(c23)CCOC4)CC1)c1ccc(Cl)cc1` (stereo not given), for which the Activity was determined as 78%.

For the compound `CC(C)NCC(C(=O)N1CCN(c2ncnc3sc4c(c23)CCN(C(C)C)C4)CC1)c1ccc(Cl)cc1` (stereo not given), the Activity came out at 76%.

Regarding `CCCN1CCc2c(sc3ncnc(N4CCN(C(=O)C(CNC(C)C)c5ccc(Cl)cc5)CC4)c23)C1` (stereo not given), the Activity worked out at 75%.

The next assay relates to Hep 3B2. Description: Cytotoxicity against human Hep3B cells assessed as reduction in cell viability by MTT assay. It is filed as functional, cell-based. In short, it runs like this:
as §2
As to `O=C(C(CNC1CCCCC1)c1ccc(Cl)cc1)N1CCN(c2ncnc3sc4c(c23)CCC4)CC1` (stereo not given), the IC50 turned out to be 294 nM.

As to `CC(C)NCC(C(=O)N1CCN(c2ncnc3sc4c(c23)CCC4)CC1)c1ccc(Br)cc1` (stereo not given), the half-maximal inhibitory concentration (IC50) came to 228 nM.

In the next assay the target is RAC-gamma serine/threonine-protein kinase (Homo sapiens, UniProt Q9Y243, S472D). The experiment in a line: Inhibition of full length human Akt3 S472D mutant using GRPRTSSFAEGKK as substrate incubated for 40 mins by scintillation counting method. In short, it runs like this: (§3)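 Eurofins KinaseProfiler enzymatic assay on human Akt isoforms. IC50 values are the mean of at least three independent replicates ± standard deviation.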
Chain of RAC-gamma serine/threonine-protein kinase (Q9Y243 2-479 S472D limits assumed): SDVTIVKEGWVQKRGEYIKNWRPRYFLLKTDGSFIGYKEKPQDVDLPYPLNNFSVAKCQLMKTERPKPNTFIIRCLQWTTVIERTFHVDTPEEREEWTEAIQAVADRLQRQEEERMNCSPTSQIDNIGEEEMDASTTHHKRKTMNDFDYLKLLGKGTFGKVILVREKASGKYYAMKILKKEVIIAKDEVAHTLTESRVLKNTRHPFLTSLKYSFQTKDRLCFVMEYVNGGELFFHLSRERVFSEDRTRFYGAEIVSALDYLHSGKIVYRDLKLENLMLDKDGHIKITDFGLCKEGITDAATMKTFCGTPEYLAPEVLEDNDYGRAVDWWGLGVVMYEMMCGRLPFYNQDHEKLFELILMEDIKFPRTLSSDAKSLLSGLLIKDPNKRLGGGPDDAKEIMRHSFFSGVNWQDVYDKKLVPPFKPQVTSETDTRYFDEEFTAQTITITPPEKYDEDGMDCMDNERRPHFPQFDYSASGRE
Take `O=C(C(CNC1CCCCC1)c1ccc(Cl)cc1)N1CCN(c2ncnc3sc4c(c23)CCC4)CC1` (stereo not given): the 50% inhibitory concentration (IC50) was determined as 45 nM.

The compound `CC(C)NCC(C(=O)N1CCN(c2ncnc3sc4c(c23)CCC4)CC1)c1ccc(Br)cc1` (stereo not given) had an IC50 of 95 nM.

The next assay concerns Huh-7. The experiment in a line: Cytotoxicity against human Huh-7 cells assessed as reduction in cell viability by MTT assay. It is filed as functional, cell-based. In a few lines:
as §2
For the compound `O=C(C(CNC1CCCCC1)c1ccc(Cl)cc1)N1CCN(c2ncnc3sc4c(c23)CCC4)CC1` (stereo not given), the IC50 worked out at 159 nM.

Turning to `CC(C)NCC(C(=O)N1CCN(c2ncnc3sc4c(c23)CCC4)CC1)c1ccc(Br)cc1` (stereo not given), the IC50 stood at 112 nM.

In another assay the test system is RAC-beta serine/threonine-protein kinase (Homo sapiens), P31751 [S474D]. The experiment in a line: Inhibition of full length human Akt2 S474D mutant assessed as remaining activity at 1 uM using GRPRTSSFAEGKK as substrate incubated for 40 mins by scintillation counting method relative to control. In short, it runs like this: as §1
Chain of RAC-beta serine/threonine-protein kinase (Homo sapiens), P31751 [S474D] (P31751 whole entry S474D): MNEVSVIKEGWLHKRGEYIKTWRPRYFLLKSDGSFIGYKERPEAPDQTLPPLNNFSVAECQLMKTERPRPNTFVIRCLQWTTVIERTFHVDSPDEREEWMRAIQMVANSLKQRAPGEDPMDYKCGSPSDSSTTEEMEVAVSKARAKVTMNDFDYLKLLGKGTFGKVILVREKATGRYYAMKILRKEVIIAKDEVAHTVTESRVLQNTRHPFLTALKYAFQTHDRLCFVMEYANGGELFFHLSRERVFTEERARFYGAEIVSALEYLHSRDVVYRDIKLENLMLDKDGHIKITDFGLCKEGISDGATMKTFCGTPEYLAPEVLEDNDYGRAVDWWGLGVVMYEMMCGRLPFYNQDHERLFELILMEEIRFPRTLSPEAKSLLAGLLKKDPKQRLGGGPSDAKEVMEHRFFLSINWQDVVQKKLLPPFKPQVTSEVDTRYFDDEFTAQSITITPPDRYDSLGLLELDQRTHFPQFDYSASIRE
Take `CC(C)NCC(C(=O)N1CCN(c2ncnc3sc4c(c23)CCC4)CC1)c1ccccc1Cl` (stereo not given): the Activity was found to be 101%.

For `CC(C)NCC(C(=O)N1CCN(c2ncnc3sc4c(c23)CCC4)CC1)c1ccc(F)cc1` (stereo not given), the Activity was 104%.

As for `O=C(C(CNC1CCCCC1)c1ccc(Cl)cc1)N1CCN(c2ncnc3sc4c(c23)CCC4)CC1` (stereo not given), the Activity is 51%.

For `CC(C)NCC(C(=O)N1CCN(c2ncnc3sc4c(c23)CCC4)CC1)c1ccc(Br)cc1` (stereo not given), the Activity is 67%.

On to `CC(C)NCC(C(=O)N1CCN(c2ncnc3sc4c(c23)CCOC4)CC1)c1ccc(Cl)cc1` (stereo not given), for which the Activity turned out to be 81%.

Consider `CC(C)NCC(C(=O)N1CCN(c2ncnc3sc4c(c23)CCN(C(C)C)C4)CC1)c1ccc(Cl)cc1` (stereo not given), for which the Activity stood at 81%.

On to `CCCN1CCc2c(sc3ncnc(N4CCN(C(=O)C(CNC(C)C)c5ccc(Cl)cc5)CC4)c23)C1` (stereo not given), for which the Activity was found to be 89%.

Tested on in a further assay: not listed separately
Description: Inhibition of full length human Akt1 […] mutant using GRPRTSSFAEGKK as substrate incubated for 40 mins by scintillation counting method. In a few lines: as §3
`O=C(C(CNC1CCCCC1)c1ccc(Cl)cc1)N1CCN(c2ncnc3sc4c(c23)CCC4)CC1` (stereo not given): the IC50 is 51 nM.

On to `CC(C)NCC(C(=O)N1CCN(c2ncnc3sc4c(c23)CCC4)CC1)c1ccc(Br)cc1` (stereo not given), for which half-maximal inhibition (IC50) required 39 nM.

Values taken from ChEMBL document CHEMBL4680191, “Discovery of novel akt1 inhibitor induces autophagy associated death in hepatocellular carcinoma cells” (Eur J Med Chem, 2020).
